According to ChEMBL document CHEMBL1152430, “Selective inhibition of nicotinamide adenine dinucleotide kinases by dinucleoside disulfide mimics of nicotinamide adenine dinucleotide analogues” (Bioorg Med Chem, 2009):
Active and inactive are the calls of the source. The calls are words filed in the database; no cut-off is given here.

Experiments:
[1] = molecular target: L-lactate dehydrogenase (Homo sapiens) (UniProt V9HWB9); test: Inhibition of human LDH at 100 uM
[2] = species on record: Homo sapiens; test: (§1) Inhibition of human IMPDH
[3] = molecular target: Inosine-5'-monophosphate dehydrogenase 1 (Homo sapiens) (UniProt P20839); test: Inhibition of human IMPDH1 at 100 uM
[4] = Inhibition of Listeria monocytogenes NADK1
[5] = molecular target: T1, NAD kinase (Homo sapiens, UniProt O95544); test: Inhibition of human NAD kinase by modified HPLC based assay
T1 sequence (O95544 whole entry): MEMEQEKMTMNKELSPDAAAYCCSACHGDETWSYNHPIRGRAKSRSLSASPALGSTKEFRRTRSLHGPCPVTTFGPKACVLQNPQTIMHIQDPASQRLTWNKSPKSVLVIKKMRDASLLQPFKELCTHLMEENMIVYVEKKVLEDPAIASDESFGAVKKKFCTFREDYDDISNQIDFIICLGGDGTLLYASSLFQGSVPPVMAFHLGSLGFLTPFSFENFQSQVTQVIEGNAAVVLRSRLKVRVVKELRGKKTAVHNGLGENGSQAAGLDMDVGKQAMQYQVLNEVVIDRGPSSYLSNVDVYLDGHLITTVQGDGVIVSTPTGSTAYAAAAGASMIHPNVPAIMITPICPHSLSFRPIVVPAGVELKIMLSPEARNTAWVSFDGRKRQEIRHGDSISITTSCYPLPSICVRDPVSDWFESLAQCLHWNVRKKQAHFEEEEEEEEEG

[6] = molecular target: T2, NAD kinase (Mycobacterium tuberculosis, UniProt P9WHV7); test: Inhibition of Mycobacterium tuberculosis NAD kinase by modified HPLC based assay
T2 sequence (P9WHV7 whole entry): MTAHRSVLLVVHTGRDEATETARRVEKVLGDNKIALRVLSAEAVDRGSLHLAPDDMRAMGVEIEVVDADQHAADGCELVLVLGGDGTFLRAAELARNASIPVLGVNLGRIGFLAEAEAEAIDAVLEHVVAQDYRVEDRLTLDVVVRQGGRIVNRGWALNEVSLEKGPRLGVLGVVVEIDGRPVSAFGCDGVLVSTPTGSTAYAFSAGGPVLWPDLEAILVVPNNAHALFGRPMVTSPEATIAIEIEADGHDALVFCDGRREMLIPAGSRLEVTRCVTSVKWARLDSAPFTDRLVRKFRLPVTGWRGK
Outline: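 Purified-to-homogeneity M. tuberculosis NAD kinase incubated at 37 °C in 50 mM Tris/HCl pH 8.0, 20 mM MgCl₂ with ATP and NAD substrates, without or with varying inhibitor concentrations. Reaction stopped with HClO₄, neutralized with K₂CO₃, nucleotides resolved by reversed-phase C18 HPLC with potassium phosphate pH 6.0/methanol gradient.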

[7] = molecular target: L-lactate dehydrogenase (Homo sapiens) (UniProt V9HWB9); test: Inhibition of human LDH
[8] = molecular target: Inosine-5'-monophosphate dehydrogenase 2 (Homo sapiens) (UniProt P12268); test: Inhibition of human IMPDH2 at 100 uM
[9] = Binding affinity to penicillopepsin
[10] = as §1
[11] = Inhibition of horse liver alcohol dehydrogenase; parameters: species or system Equus caballus

Inosine-5'-monophosphate dehydrogenase 2 (Homo sapiens), sequence (P12268 2-514 limits assumed): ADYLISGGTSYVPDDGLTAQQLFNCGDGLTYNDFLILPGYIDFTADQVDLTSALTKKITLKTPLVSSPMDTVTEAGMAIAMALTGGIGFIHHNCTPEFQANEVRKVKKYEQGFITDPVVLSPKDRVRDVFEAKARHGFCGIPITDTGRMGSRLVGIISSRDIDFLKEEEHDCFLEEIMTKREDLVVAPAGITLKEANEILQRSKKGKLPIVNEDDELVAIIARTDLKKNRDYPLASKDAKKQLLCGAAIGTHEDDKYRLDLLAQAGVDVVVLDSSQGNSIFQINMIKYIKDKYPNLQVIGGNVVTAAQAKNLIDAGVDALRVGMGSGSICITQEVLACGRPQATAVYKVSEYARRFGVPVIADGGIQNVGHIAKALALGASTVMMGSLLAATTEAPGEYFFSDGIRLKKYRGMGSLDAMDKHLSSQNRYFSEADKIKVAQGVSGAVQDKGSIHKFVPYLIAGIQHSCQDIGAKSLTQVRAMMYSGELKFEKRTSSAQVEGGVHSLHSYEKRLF
Inosine-5'-monophosphate dehydrogenase 1 (Homo sapiens), sequence (P20839 2-514 limits assumed): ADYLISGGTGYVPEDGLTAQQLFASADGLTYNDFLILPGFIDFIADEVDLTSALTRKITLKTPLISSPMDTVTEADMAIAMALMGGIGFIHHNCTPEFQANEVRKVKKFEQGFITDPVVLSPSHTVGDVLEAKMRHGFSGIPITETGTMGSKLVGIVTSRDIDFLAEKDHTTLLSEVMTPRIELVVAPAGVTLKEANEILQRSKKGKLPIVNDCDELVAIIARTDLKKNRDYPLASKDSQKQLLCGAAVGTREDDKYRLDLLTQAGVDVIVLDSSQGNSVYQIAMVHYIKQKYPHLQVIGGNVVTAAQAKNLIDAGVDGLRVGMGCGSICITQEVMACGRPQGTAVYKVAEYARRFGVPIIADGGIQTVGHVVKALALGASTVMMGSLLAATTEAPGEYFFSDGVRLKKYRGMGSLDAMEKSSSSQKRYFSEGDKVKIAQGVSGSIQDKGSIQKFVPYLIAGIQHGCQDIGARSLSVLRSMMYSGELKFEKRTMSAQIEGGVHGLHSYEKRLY

Structure (SMILES): Nc1ncnc2c1ncn2[C@@H]1O[C@H](CSSC[C@H]2O[C@@H](n3cnc4c(N)ncnc43)[C@H](O)[C@@H]2O)[C@@H](O)[C@H]1O
- inhibition [1]: inactive
- inhibition [2]: inactive
- inhibition [3]: inactive
- Ki [4]: 20 µM
- IC50 ([5]; read-out: IC50): 87 µM
- IC50 ([6]; read-out: IC50): 45 µM
- inhibition [7]: inactive
- inhibition [8]: inactive

Structure (SMILES): COC(=O)[C@@H]1Cc2cccc(c2)CNC(=O)C[C@H](NC(=O)[C@@H](NC(=O)CC(C)C)C(C)C)C(=O)N[C@@H](CC(C)C)P(=O)(O)O1
- Ki [9]: 0.0001 µM

Structure (SMILES): Nc1ncnc2c1nc(-c1ccccc1)n2[C@@H]1O[C@H](CSSC[C@H]2O[C@@H](n3c(-c4ccccc4)nc4c(N)ncnc43)[C@H](O)[C@@H]2O)[C@@H](O)[C@H]1O
- inhibition [1]: inactive
- inhibition [3]: inactive
- IC50 ([5]; read-out: IC50): 45 µM
- IC50 [6]: Not Active
- inhibition [8]: inactive

Structure (SMILES): C[C@@]1(O)[C@@H](CSSC[C@H]2O[C@@H](n3cnc4c(N)ncnc43)[C@H](O)[C@]2(C)O)O[C@@H](n2cnc3c(N)ncnc32)[C@@H]1O
- inhibition [1]: inactive
- inhibition [3]: inactive
- IC50 [5]: Not Active
- IC50 [6]: Not Active
- inhibition [8]: inactive

Structure (SMILES): COC(=O)[C@H](Cc1ccccc1)OP(=O)(O)[C@H](CC(C)C)NC(=O)[C@H](CC(N)=O)NC(=O)[C@@H](NC(=O)CC(C)C)C(C)C
- Ki [9]: 0.042 µM

Structure (SMILES): C[C@@]1(O)[C@H](O)[C@@H](CSSC[C@H]2O[C@@H](n3cnc4c(N)ncnc43)[C@](C)(O)[C@@H]2O)O[C@H]1n1cnc2c(N)ncnc21
- inhibition [1]: inactive
- inhibition [3]: inactive
- IC50 ([5]; read-out: IC50): 280 µM
- IC50 ([6]; read-out: IC50): 500 µM
- inhibition [8]: inactive

Structure (SMILES): C#Cc1nc(N)c2ncn([C@@H]3O[C@H](COP(=O)(O)OP(=O)(O)OC[C@H]4O[C@@H](c5nc(C(N)=O)cs5)[C@H](O)[C@@H]4O)[C@@H](O)[C@H]3O)c2n1
- Ki [10]: 0.01 µM

Structure (SMILES): NC(=O)c1csc([C@@H]2O[C@H](CSSC[C@H]3O[C@@H](n4cnc5c(N)ncnc54)[C@H](O)[C@@H]3O)[C@@H](O)[C@H]2O)n1
- inhibition [1]: inactive
- inhibition [2]: inactive
- inhibition [3]: inactive
- IC50 ([5]; read-out: IC50): 110 µM
- IC50 ([6]; read-out: IC50): 80 µM
- inhibition [7]: inactive
- inhibition [8]: inactive

Structure (SMILES): NC(=O)c1csc([C@@H]2O[C@H](CSSC[C@H]3O[C@@H](c4nc(C(N)=O)cs4)[C@H](O)[C@@H]3O)[C@@H](O)[C@H]2O)n1
- inhibition [1]: inactive
- inhibition [2]: inactive
- inhibition [3]: inactive
- IC50 [5]: Not Active
- IC50 [6]: Not Active
- inhibition [7]: inactive
- inhibition [8]: inactive

Structure (SMILES): Nc1ncnc2c1ncn2[C@@H]1O[C@H](CSSC[C@H]2O[C@@H](n3c(Br)nc4c(N)ncnc43)[C@H](O)[C@@H]2O)[C@@H](O)[C@H]1O
- inhibition [1]: inactive
- inhibition [3]: inactive
- IC50 ([5]; read-out: IC50): 6 µM
- IC50 ([6]; read-out: IC50): 14 µM
- inhibition [8]: inactive

Structure (SMILES): NC(=O)c1cccc([C@@H]2O[C@H](COP(=O)(O)OP(=O)(O)OC[C@H]3O[C@@H](n4cnc5c(N)ncnc54)[C@H](O)[C@@H]3O)[C@@H](O)[C@H]2O)c1 [BENZAMIDEADENINEDINUCLEOSIDE]
- IC50 ([6]; read-out: IC50): 200 µM

Structure (SMILES): NC(=O)c1csc([C@@H]2O[C@H](COP(=O)(O)OP(=O)(O)OC[C@H]3O[C@@H](n4cnc5c(N)nc(I)nc54)[C@H](O)[C@@H]3O)[C@@H](O)[C@H]2O)n1
- Ki [10]: 0.02 µM

Structure (SMILES): NC(=O)c1csc([C@@H]2O[C@H](COP(=O)(O)OP(=O)(O)OC[C@H]3O[C@@H](n4cnc5c(N)ncnc54)[C@H](O)[C@@H]3O)[C@@H](O)[C@H]2O)n1 [TIAZOFURIN ADENINE DINUCLEOTIDE]
- Ki [10]: 0.1 µM
- Ki [11]: 0.001 µM

Structure (SMILES): CCc1nc(N)c2ncn([C@@H]3O[C@H](COP(=O)(O)OP(=O)(O)OC[C@H]4O[C@@H](c5nc(C(N)=O)cs5)[C@H](O)[C@@H]4O)[C@@H](O)[C@H]3O)c2n1
- Ki [10]: 0.001 µM

Structure (SMILES): Nc1ncnc2c1nc(Br)n2[C@@H]1O[C@H](CSSC[C@H]2O[C@@H](n3c(Br)nc4c(N)ncnc43)[C@H](O)[C@@H]2O)[C@@H](O)[C@H]1O
- inhibition [1]: inactive
- inhibition [3]: inactive
- IC50 ([5]; read-out: IC50): 6 µM
- IC50 ([6]; read-out: IC50): 19 µM
- inhibition [8]: inactive
